Test results taken from ChEMBL document CHEMBL4513216, “Probing the Open Global Health Chemical Diversity Library for Multistage-Active Starting Points for Next-Generation Antimalarials” (ACS Infect Dis, 2020).

experiment: Toxicity liver stage against HepG2, at 10uM; assay type: cell-based; parameters: test concentration 10 uM, cell line HepG2-A16-CD81EGFP; details: human, HepG2-A16-CD81EGFP cells; read-out: INHIBITION
Summary of the method: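 Uninfected HepG2-A16-CD81EGFP cells, 3 × 10^3 per well, 1536-well, plated on prespotted compound at 10 μM final, parasite-free screening media added to match infected plates; puromycin 10 μM positive, DMSO 0.5% negative; run in parallel with 48 h PbLuc assay at 37 °C, 5% CO2; viability by CellTiter-Glo luminescence, normalized to controls.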

Row | Compound | cytotoxicity at 10 µM
1 | Cc1ccc2c(c1)c(C)cc(=O)n2CCC(=O)O | -5.6%
2 | Cn1cnnc1SC1CCc2ccccc2NC1=O (centres undefined) | -0.373%
3 | COCCCN1C(=O)c2ccc(C(=O)NCCc3c[nH]cn3)cc2C1=O | -3.76%
4 | COc1ccc(OC)c(C(O)CN2CCN(c3cccc(C)c3)CC2)c1 (centres undefined) | 6.69%
5 | CCCS(=O)(=O)N1CCN(c2cc(-n3cccc3)nc(C)n2)CC1 | 6.62%
6 | CC(=O)N1CCC(CSCc2ccco2)CC1 | 9.77%
7 | Cn1cnc(S(=O)(=O)N2CCCn3cnc(CN4CCCC4)c3C2)c1 | 1.27%
8 | O=C(O)C1CCCN(C(=O)CCn2ccc3c(Br)cccc32)C1 (centres undefined) | 10.9%
9 | Cc1c(C(=O)N2CCN(c3ncccn3)CC2)n(C)c2ccc(Cl)cc12 | 3.99%
10 | CCn1ncc(CN2CCN(C(=O)Cn3cc(Br)c(C)n3)CC2)c1C | 0.301%
11 | Cn1ccnc1SCC(=O)NCc1ccc2c(c1)CCC(=O)N2 | 7.66%
12 | Cc1nn(C)c2c(N3CCCC3)nc(C3CC3)nc12 | 0.12%
13 | NC(=O)c1cccc(-c2cnc(C3CCCNC3)cn2)c1 (centres undefined) | -0.055%
14 | O=C1NC2(CCc3ccccc31)CCN(Cc1cccnc1)C2 (centres undefined) | 0.9%
15 | CNC(=O)c1cn[nH]c1C1CCCN1c1nc(C)cc(C)n1 (centres undefined) | 2.81%
16 | CCC(=O)N1CCC(c2nc(C)c3c(n2)N(C)CCC3)CC1 | 4.26%
17 | COCCc1ncc(CNC2(c3ccc(Cl)cc3Cl)CC2)cn1 | -15.8%
18 | CN(C)C(=O)CN1CCCC1c1nc(N)ncc1-c1ccc(F)cc1 (centres undefined) | -8.94%
19 | O=C(c1cccs1)N1CCc2c(nc(N3CCCC3)[nH]c2=O)C1 | -16.3%
20 | O=S(=O)(Cc1ccccc1)CC(O)Cn1cccn1 (centres undefined) | 3.4%
21 | CC(C)Oc1cccc(CNC(=O)NC2(CO)CCCC2)c1 | -57.1%
22 | CC(C)c1cc(C(=O)N(c2ccc(F)cn2)C2CCOCC2)nn1C | -4.65%

Row | Compound | cytotoxicity at 10 µM
23 | COCc1nnc(-c2cccc(C(=O)N(C(C)C)C3CCC3)c2)o1 | 1.51%
24 | COc1ccc(S(=O)(=O)Nc2cccnc2-n2cncn2)c(C)c1 | 3.64%
25 | O=C1NCCCCC1NC(=O)N1CCCc2ccccc21 (centres undefined) | -3.49%
26 | CCN1N=C(C(=O)N2CCCC(c3noc(C)n3)C2)CCC1=O (centres undefined) | -12.9%
27 | Cc1oc(-c2ccco2)nc1CC(=O)NCC(C)(C)N(C)C | -13.9%
28 | CCN1CCN(c2ccc(F)cc2C(C)NCc2cscn2)CC1 (centres undefined) | -10.3%
29 | Cc1noc(C)c1CNCc1c(C(C)C)nn(C)c1N1CCOCC1 | 4.8%
30 | CCC(CC)NC(=O)Cn1cc(C(N)=O)c(-c2ccccc2)n1 | -6.87%
31 | Cc1nnc(NCCc2nc3ccc(F)cc3n2C)c(C#N)c1C | -0.744%
32 | O=C(CCC1CCCCC1)NS(=O)(=O)CC1CC1 | -9.69%
33 | COc1ccc(NC(=O)C2CC2)cc1OCc1cccnc1 | -50.5%
34 | CCNC(=O)CCC(=O)Nc1ccc2nn(C(C)C)cc2c1 | -141%
35 | CN1CCC(C)(CNC(=O)c2ccc(SCc3cccnc3)cc2)CC1 | 12.4%
36 | COc1cccc(F)c1C(C)NC(=O)NCc1ccnc(C)n1 (centres undefined) | -10.9%
37 | CN(c1ccc(C#N)cn1)C1CCCN(Cc2noc(C3CC3)n2)C1 (centres undefined) | -17.2%
38 | CC(C)C1CCN(C(=O)NCC(=O)N(C)CC(F)(F)F)CC1 | 20.7%
39 | CN(C)c1cccc(CNCc2ccc(N3CCOCC3)cc2)c1 | 11.3%
40 | COc1ccccc1CCN(C)Cc1nc(N)nc(N(C)C)n1 | 6.96%
41 | CC(=O)N1CCN(C(=O)CNc2ccc3ncsc3c2)CC1 | -2.01%
42 | Cc1csc(C2(NCC(O)COc3ccc(F)cc3)CCC2)n1 (centres undefined) | 14.9%
43 | C[S+]([O-])c1nncn1CC(=O)c1ccc(Cl)c(Cl)c1 (centres undefined) | -4.34%
44 | O=C(Nc1nc2c(s1)CCC2)c1cccnc1N1CCOCC1 | 8.5%

Row | Compound | cytotoxicity at 10 µM
45 | CCc1ncnc2c1CCN(S(=O)(=O)CC)CC2 | -105%
46 | Cn1cccc1C(=O)NCc1cn2c(n1)CN(S(=O)(=O)C1CC1)CC2 | -114%
47 | CC(C)NC(=O)N1CCc2nc(C(=O)NCc3ccccc3)sc2CC1 | 4.17%
48 | O=C(c1ccoc1)N1CC[C@@H]2O[C@H](COCc3ccccn3)CC[C@@H]21 | 5.48%
49 | Cc1cc(CN2CC[C@H]3C[C@H](C)O[C@@H]3C2)no1 | -1.42%
50 | COc1ccc(CN2CCCC(N3CCCC3)C2)cc1Cn1cncn1 (centres undefined) | 7.33%
51 | C[C@@H]1CN(c2nc3c(cc2C(N)=O)CCC3)C[C@@]1(O)C1CCC1 | -3.98%
52 | Cc1nccn1CCCN1CCC2(CCC(=O)N(CC3CC3)C2)CC1 | 3.12%
53 | CCc1nc(CC2CN(c3ncnc4sc(C)c(C)c34)CCO2)no1 (centres undefined) | 11.9%
54 | O=C(CCN1CCCC(CO)(CC2CC2)C1)NC1CCCCC1 (centres undefined) | 1.91%
55 | Cc1cc(C(=O)NCc2cccnc2N2CCCC(O)C2)[nH]n1 (centres undefined) | 4.52%
56 | COC(=O)CNC(=O)C1(N(C)Cc2ccccc2)Cc2ccccc2C1 | 3.82%
57 | CC1=C(CCN2C[C@H](O)[C@@H](N3CCOCC3)C2)C(C)(C)CCC1 | -0.128%
58 | CN(CCc1ccccc1)C(=O)c1cc(CN2CCC(O)CC2)on1 | -2.92%
59 | CN[C@@H](C)C(=O)N(Cc1cccc(C)c1)Cc1ccccc1OC | -39.5%
60 | CC(C)C1CN(c2cnccn2)CCC(=O)N1Cc1ccc(F)cc1 (centres undefined) | 3.67%
61 | CC(C)=CCN1CCN(C(=O)CSc2ccccn2)[C@H]2CS(=O)(=O)C[C@H]21 | 4.97%
62 | CC(C)c1cc(NCC2(Cn3cccn3)CC2)nc(N)n1 | 3.19%
63 | Cc1c[nH]c(C(=O)N2CCC(c3nnc(CN(C)CCO)n3C)CC2)c1 | -3.52%
64 | COCc1cc(CN(C)C(=O)CCC(=O)Nc2cc(C)ccc2F)n[nH]1 | -14.5%
65 | C[C@@H]1CN(C(=O)CCCn2nnc(-c3ccc(F)cc3)n2)C[C@]1(C)O | 14.2%
66 | O=C(NCC(F)(F)F)C(c1cccnc1)N1CCCC1 (centres undefined) | 2.26%

Row | Compound | cytotoxicity at 10 µM
67 | Cc1cc(C)n(C2CN(c3nc(N)nc4c3CCCC4)C2)n1 | -44.4%
68 | CCCn1ccnc1-c1nccn1CCN(C)C | -1.04%
69 | CC(C)Cn1c(=O)n(CCn2cc(Cl)cn2)c2cc(C(=O)O)cnc21 | 3.72%
70 | Cn1ccnc1-c1ccc(NCCC2COc3ccccc3O2)nn1 (centres undefined) | 9.56%
71 | CCc1oc(C(=O)NCCc2nc(C(=O)O)cs2)cc1CN1CCCC1 | 19.3%
72 | CNS(=O)(=O)c1ccc(CN2CCCN(CC(C)C)CC2)cc1 | 4.03%
73 | COCCCC1CCCCN1Cc1cnn(C)c1C1CC1 (centres undefined) | -2.52%
74 | Cc1nc2c(c(N(C)Cc3ccccc3-n3cccn3)n1)CCNCC2 | -11.2%
75 | CCCNc1ncc(-c2cc(C3CC3)nc(N)c2C#N)cn1 | 8.26%
76 | COC(=O)c1cc(OCC2CCC2)cc(C(=O)N[C@@H](C)CO)c1 | -2.18%
77 | Cc1cnc(CNC(=O)CCCn2cnc3ccccc3c2=O)cn1 | -7.2%
78 | Cc1ccc(-c2ccnc(NC(C)c3n[nH]c(C)n3)n2)c(C)n1 (centres undefined) | 2.83%
79 | Nc1cc(O)nc(CCNC(=O)CC[C@@H]2CCCN3CCCC[C@H]23)n1 | -1.89%
80 | CC(C)(C)OC(=O)NC1CCCN(Cc2cccc(O)c2)C1 (centres undefined) | -45.3%
81 | CCn1cc(CN2CCCN(C3Cc4ccccc4C3)CC2)c(C)n1 | -10.9%
82 | O=C(N[C@H]1COC[C@@H]1N1CCCC1)c1csc(-c2cccs2)n1 | 9.71%
83 | CN(Cc1cc[nH]n1)C(=O)c1cccc(CCC(C)(C)O)c1 | -0.0174%
84 | Cc1ccc(=O)n(CC2(O)CCN(Cc3ccsc3)CC2)n1 | 0.642%
85 | O=C(CN1CCOC(Cn2cncn2)C1)NCc1cccs1 (centres undefined) | -10.2%
86 | COc1cccc(S(=O)(=O)NC(=O)COC2CCCC2)c1 | -7.1%
87 | CCc1nc(C2CCCN2CC(=O)Nc2nncs2)no1 (centres undefined) | -9.47%
88 | Cn1ccnc1CN1CCN(Cc2ccccc2C#N)CC1 | -3.83%

Row | Compound | cytotoxicity at 10 µM
89 | Cc1cnn(CC2CCCN2C(=O)c2ccc(C(N)=O)cn2)c1 (centres undefined) | -4.64%
90 | O=C(Cn1cnc(NC(=O)CC2CCCC2)n1)NCc1ccccc1 | -4.1%
91 | Cc1noc2ncc(C(=O)N3CCCC3c3ccncc3)cc12 (centres undefined) | -5.66%
92 | CC(C(=O)N1CCN(c2ccccc2Cl)CC1)n1cncn1 (centres undefined) | 5.17%
93 | Cc1n[nH]c(C2CN(C(=O)Cn3ccccc3=O)CCO2)n1 (centres undefined) | 5.75%
94 | Cc1cc(NC(=O)NCC(C)N2CCc3ccccc32)no1 (centres undefined) | -6.34%
95 | c1ccc(-c2cnc(CNCC3CCCN3c3cccnn3)o2)cc1 (centres undefined) | 1.56%
96 | CN(C)C(=O)[C@H]1C[C@@H]2CCN(Cc3ccoc3)C[C@@H]2O1 | -99.7%
97 | CCCN1CC[C@@H]2[C@@H](CO[C@H]2CNC(=O)c2nccn2C)C1 | -111%
98 | CC(C)c1cc(C(=O)NCC2CCCN(C(C)C)C2)n(C)n1 (centres undefined) | -1.75%
99 | CN(C)CCOC[C@H]1CC[C@H]2[C@H](CCN2C(=O)c2ccoc2)O1 | -81.5%
100 | Cn1cc(CN2CCC3(CC2)CCN(C(=O)c2cscn2)CC3)cn1 | -0.937%
101 | CCc1ccc(CN2CCC3(CC2)CN(c2cnn(C)c2)C(=O)CO3)o1 | 0.777%
102 | c1ccc(CCNc2cccc(C3CCCNC3)n2)cc1 (centres undefined) | -3.18%
103 | O=C(c1ccoc1)N1CCOCC2(CCN(C3CCOCC3)C2)C1 (centres undefined) | -6.11%
104 | O=S(=O)(C1CC1)N1CCO[C@@H]2CC(COCc3cccnc3)C[C@H]21 (some centres undefined) | 7.01%
105 | CN(C)S(=O)(=O)N1CC[C@]2(C[C@H](Oc3ncccc3F)CO2)C1 | 2.47%
106 | Nc1cnn(CC(=O)N2CCCCC2)c1 | -3.15%
107 | CCN(C)c1ncnc2c1CCN(Cc1ccc(OC)cc1)CC2 | 9.88%
108 | NC1(c2nc(C(F)(F)F)cc(=O)[nH]2)CCCCC1 | 11%
109 | CCC(=O)N1CCC[C@]2(C(=O)N(C)C)CN(c3ccccn3)C[C@@H]2C1 | 11.5%
